Measurements published in ChEMBL document CHEMBL1938337, “Discovery of novel, potent, and selective inhibitors of 3-phosphoinositide-dependent kinase (PDK1)” (J Med Chem, 2011).
pIC50: −log10 of the molar value.

How the values were obtained:
[1] = Passive permeability in canine kidney cells; format: ADME, cell-based, Canis lupus familiaris; settings: dog; read-out: permeability
[2] = molecular target: Glycogen synthase kinase-3 beta (Homo sapiens, UniProt P49841); assay: Inhibition of GSK3-beta
Chain of Glycogen synthase kinase-3 beta (P49841 whole entry): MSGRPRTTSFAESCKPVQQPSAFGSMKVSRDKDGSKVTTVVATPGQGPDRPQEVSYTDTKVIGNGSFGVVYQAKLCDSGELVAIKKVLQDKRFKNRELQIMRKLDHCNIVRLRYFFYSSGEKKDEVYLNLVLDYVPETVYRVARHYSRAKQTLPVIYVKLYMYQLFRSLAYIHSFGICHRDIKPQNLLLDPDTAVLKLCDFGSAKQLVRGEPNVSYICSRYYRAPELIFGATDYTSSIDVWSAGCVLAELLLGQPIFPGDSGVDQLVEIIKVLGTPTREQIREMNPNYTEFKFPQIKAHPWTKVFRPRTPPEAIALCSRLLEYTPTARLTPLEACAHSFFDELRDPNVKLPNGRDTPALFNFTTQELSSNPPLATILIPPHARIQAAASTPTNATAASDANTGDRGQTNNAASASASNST

[3] = molecular target: T1, Tyrosine-protein kinase JAK3 (Homo sapiens) (UniProt P52333); assay: Inhibition of JAK3 at 1 uM
T1 sequence (whole entry): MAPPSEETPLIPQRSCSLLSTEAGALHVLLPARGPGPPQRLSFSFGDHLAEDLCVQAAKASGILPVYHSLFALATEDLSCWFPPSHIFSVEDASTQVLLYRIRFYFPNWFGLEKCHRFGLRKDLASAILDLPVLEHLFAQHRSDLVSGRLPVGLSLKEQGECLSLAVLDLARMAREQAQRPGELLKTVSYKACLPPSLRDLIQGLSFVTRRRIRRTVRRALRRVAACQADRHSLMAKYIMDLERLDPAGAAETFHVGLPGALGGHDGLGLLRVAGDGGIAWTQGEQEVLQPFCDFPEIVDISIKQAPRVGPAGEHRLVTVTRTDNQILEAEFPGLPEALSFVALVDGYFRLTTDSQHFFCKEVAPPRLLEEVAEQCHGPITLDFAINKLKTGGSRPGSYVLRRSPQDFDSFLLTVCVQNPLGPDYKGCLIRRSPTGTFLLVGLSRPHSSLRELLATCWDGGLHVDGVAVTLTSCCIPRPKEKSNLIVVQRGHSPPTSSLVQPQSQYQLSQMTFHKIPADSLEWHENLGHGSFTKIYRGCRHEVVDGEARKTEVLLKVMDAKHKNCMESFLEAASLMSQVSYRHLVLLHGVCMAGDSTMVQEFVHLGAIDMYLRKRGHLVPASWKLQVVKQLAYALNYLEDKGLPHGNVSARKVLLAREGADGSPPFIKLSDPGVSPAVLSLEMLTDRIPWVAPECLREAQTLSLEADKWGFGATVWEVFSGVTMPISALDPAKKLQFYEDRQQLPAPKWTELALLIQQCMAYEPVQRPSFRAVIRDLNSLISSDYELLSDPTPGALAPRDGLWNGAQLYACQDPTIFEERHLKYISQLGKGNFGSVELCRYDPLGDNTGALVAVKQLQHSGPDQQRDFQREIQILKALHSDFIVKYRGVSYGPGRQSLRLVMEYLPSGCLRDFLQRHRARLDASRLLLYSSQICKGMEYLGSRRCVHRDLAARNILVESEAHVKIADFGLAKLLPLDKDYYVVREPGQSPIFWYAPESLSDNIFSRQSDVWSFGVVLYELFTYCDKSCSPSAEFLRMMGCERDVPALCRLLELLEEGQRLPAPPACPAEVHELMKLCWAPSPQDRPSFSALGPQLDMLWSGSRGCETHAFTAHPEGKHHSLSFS

[4] = molecular target: Tyrosine-protein kinase Lck (Homo sapiens) (UniProt P06239); assay: Inhibition of LCK at 1 uM
Chain of Tyrosine-protein kinase Lck (Homo sapiens) (P06239 2-509 limits assumed): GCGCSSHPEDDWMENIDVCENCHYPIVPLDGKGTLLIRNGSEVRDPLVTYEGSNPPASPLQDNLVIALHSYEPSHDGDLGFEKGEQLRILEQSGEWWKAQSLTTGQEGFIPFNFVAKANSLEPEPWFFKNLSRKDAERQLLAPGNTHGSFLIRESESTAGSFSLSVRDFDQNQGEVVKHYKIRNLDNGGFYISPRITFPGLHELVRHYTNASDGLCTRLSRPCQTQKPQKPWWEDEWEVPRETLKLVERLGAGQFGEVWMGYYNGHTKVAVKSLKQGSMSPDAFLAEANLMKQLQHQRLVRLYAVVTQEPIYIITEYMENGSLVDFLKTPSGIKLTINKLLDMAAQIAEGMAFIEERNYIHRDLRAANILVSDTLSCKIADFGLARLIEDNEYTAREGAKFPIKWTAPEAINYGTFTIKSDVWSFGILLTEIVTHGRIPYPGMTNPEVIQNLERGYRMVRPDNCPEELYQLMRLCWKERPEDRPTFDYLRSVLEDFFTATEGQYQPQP

[5] = Clearance in human liver microsomes; format: ADME, Microsome; settings: read-out: CLH
[6] = molecular target: Casein kinase II subunit alpha' (Homo sapiens) (UniProt P19784); assay: Inhibition of CSNK2A2 at 1 uM
Chain of Casein kinase II subunit alpha' (Homo sapiens) (P19784 whole entry, looked up): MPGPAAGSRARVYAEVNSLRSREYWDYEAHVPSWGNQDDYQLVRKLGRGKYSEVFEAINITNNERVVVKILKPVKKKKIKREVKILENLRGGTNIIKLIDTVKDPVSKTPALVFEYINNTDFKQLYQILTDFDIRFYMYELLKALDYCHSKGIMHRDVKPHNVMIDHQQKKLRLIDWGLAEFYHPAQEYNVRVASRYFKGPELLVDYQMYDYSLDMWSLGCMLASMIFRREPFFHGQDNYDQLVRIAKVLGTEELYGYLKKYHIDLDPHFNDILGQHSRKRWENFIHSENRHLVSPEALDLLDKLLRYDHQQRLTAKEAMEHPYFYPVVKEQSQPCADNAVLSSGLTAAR

[7] = molecular target: Cyclin-dependent kinase 2/cyclin A (Homo sapiens) (UniProt P24941+P20248+P78396); assay: Inhibition of CDK2/cyclinA at 1 uM; format: protein-complex assay
[8] = molecular target: T2, Serine/threonine-protein kinase Nek2 (Homo sapiens) (UniProt P51955); assay: Inhibition of NEK2 at 1 uM
T2 sequence (whole entry): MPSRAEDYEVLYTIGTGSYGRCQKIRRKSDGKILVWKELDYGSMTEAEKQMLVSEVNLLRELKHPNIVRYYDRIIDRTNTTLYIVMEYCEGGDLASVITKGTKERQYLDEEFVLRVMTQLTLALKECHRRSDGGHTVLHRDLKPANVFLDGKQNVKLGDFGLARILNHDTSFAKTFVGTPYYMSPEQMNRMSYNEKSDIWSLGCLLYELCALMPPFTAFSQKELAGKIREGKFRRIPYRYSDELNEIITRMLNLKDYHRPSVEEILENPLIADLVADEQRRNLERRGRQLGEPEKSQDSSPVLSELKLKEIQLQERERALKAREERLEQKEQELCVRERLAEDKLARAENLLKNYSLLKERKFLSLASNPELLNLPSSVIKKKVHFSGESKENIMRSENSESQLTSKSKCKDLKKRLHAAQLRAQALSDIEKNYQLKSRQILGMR

[9] = molecular target: T3, 3-phosphoinositide-dependent protein kinase 1 (Homo sapiens, UniProt O15530); assay: Inhibition of PDK1-mediated AKT1 phosphorylation at T308 in human A549 cells after 2 hrs by ELISA; format: cell-based
T3 sequence (O15530 whole entry): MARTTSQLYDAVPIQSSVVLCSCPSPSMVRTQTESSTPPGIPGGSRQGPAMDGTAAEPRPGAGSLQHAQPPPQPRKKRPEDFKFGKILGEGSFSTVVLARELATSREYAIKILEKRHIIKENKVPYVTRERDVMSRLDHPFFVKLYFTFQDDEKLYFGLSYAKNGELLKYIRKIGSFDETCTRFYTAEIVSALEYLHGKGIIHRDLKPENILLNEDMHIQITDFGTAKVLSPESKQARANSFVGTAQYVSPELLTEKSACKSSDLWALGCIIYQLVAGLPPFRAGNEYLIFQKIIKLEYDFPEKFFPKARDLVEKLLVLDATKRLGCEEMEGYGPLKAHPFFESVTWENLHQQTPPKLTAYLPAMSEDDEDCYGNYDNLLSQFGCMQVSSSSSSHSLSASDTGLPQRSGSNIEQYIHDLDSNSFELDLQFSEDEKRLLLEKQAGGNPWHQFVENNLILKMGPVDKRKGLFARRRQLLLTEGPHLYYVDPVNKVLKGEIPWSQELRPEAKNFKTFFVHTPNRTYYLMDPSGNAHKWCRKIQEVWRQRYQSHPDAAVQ
Outline: (§1)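 Cells seeded at 50,000 per well and left to adhere overnight. Inhibitor was added as a 3-fold serial dilution from 0.0169 nM to 10 μM for 2 h, then cells were lysed. Lysates were tested in a commercial pAKT-T308 sandwich ELISA per the kit protocol. IC50 from duplicates, each run repeated at least twice.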

[10] = molecular target: T3, 3-phosphoinositide-dependent protein kinase 1; assay: Inhibition of PDK1-mediated AKT1 phosphorylation at T308 in human H460 cells after 2 hrs by ELISA; format: cell-based; outline: as §1
[11] = molecular target: cAMP-dependent protein kinase catalytic subunit alpha (Homo sapiens) (UniProt P17612); assay: Inhibition of PRKACA at 1 uM
[12] = molecular target: Serine/threonine-protein kinase 26 (Homo sapiens) (UniProt Q9P289); assay: Inhibition of MST4 at 1 uM
Chain of Serine/threonine-protein kinase 26 (Homo sapiens) (Q9P289 2-416 limits assumed): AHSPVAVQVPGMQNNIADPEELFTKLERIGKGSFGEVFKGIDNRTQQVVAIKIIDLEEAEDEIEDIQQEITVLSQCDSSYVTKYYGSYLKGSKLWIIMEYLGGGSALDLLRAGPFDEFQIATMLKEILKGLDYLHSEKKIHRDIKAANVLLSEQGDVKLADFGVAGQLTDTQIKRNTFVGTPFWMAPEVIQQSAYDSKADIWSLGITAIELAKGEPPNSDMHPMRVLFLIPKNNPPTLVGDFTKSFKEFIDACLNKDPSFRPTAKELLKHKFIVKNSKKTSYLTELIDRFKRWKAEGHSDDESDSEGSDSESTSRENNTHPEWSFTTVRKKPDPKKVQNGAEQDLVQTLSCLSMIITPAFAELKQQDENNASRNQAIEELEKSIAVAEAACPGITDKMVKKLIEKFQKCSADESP

[13] = molecular target: Fibroblast growth factor receptor 1 (Homo sapiens) (UniProt P11362); assay: Inhibition of FGFR1 at 1 uM
Chain of Fibroblast growth factor receptor 1 (Homo sapiens) (P11362 22-822 limits assumed): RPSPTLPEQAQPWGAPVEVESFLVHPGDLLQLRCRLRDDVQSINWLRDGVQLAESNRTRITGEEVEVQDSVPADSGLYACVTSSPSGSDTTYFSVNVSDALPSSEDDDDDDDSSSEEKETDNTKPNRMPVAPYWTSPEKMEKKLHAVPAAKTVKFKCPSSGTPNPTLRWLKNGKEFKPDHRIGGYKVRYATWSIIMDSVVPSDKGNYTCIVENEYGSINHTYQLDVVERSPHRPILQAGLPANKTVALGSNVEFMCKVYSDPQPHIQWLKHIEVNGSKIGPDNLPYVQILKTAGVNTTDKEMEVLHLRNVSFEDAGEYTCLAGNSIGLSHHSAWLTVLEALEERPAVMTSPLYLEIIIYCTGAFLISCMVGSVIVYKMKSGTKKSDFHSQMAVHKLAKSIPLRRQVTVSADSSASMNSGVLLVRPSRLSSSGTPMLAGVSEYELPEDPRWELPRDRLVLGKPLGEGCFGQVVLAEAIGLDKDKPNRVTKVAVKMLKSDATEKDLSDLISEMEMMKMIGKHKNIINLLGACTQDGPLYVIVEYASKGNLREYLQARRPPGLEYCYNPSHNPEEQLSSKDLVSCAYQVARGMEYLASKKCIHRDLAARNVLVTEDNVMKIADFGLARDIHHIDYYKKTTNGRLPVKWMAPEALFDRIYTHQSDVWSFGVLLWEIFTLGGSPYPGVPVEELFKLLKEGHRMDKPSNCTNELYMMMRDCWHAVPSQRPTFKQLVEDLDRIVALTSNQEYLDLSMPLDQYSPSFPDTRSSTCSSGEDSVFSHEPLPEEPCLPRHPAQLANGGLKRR

[14] = molecular target: T3, 3-phosphoinositide-dependent protein kinase 1; assay: Inhibition of PDK1-mediated AKT1 phosphorylation at T308 in human SKOV3 cells after 2 hrs by ELISA; format: cell-based, SK-OV-3; outline: as §1
[15] = molecular target: Angiopoietin-1 receptor (Homo sapiens) (UniProt Q02763); assay: Inhibition of TEK at 1 uM
Chain of Angiopoietin-1 receptor (Homo sapiens) (Q02763 whole entry): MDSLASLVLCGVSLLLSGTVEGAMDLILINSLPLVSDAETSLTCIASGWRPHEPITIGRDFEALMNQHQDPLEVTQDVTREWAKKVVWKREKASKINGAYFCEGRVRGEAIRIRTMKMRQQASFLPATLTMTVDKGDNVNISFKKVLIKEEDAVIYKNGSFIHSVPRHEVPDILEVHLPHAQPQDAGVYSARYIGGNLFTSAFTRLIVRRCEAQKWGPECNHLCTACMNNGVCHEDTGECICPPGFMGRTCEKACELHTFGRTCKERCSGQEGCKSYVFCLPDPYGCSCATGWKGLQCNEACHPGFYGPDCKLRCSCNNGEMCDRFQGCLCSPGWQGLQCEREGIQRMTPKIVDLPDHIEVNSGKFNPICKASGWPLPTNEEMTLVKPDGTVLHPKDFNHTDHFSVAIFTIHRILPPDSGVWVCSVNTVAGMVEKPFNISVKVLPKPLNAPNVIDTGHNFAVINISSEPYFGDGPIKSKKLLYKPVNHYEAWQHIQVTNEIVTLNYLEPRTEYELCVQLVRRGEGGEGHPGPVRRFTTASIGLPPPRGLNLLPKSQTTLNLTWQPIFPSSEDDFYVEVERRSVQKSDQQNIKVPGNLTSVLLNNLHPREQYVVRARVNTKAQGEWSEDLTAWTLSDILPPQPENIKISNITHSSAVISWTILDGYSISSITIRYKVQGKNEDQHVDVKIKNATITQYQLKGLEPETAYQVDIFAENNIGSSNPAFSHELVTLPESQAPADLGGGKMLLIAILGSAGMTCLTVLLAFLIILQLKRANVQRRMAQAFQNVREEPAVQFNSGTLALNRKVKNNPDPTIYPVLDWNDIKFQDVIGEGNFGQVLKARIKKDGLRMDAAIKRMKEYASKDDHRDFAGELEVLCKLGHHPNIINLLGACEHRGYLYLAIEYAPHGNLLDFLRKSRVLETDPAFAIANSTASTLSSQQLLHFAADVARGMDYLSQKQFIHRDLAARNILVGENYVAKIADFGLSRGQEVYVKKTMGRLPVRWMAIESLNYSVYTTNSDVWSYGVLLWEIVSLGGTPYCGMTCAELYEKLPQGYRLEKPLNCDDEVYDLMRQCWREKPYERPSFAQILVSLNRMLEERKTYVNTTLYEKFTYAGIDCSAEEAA

Papp [1] [×10⁻⁶ cm/s] | pIC50 [2] | inhibition [3] [%] | inhibition [4] [%] | microsomal CLint [5] [µL/min/mg] | inhibition [6] [%] | inhibition [7] [%] | inhibition [8] [%] | pIC50 [9] | pIC50 [10] | inhibition [11] [%] | inhibition [12] [%] | inhibition [13] [%] | pIC50 [14] | inhibition [15] [%] | Compound
11 | 6.07 | -2 | 11 | 110 | 2 | 12 | -3 | 6.52 | 6.49 | 30 | -6 | 6 | 6.70 | 5 | CC(=O)N1CC[C@@H](Nc2cncc(C(=O)c3cn(C(C)C)c4ncnc(N)c34)n2)[C@H]1c1ccccc1
11 | 6.47 | 6 | 22 | 120 | 8 | 34 | -2 | 7.10 | 6.80 | 58 | 8 | 7 | 7.15 | 19 | CC(=O)N1CC[C@@H](Nc2cncc(C(=O)c3cn(C(C)C)c4ncnc(N)c34)n2)[C@H]1c1ccc(F)cc1
11 | 6.74 | 16 | 27 | 62 | 4 | 44 | 3 | 7.30 | 6.92 | 74 | 4 | 17 | 7.15 | 10 | CC(C)n1cc(C(=O)c2cncc(N[C@@H]3CCN(C=O)[C@@H]3c3ccc(F)cc3)n2)c2c(N)ncnc21
